# Calls of active or inactive are those of the source. The calls are words filed in the database; no cut-off is given here.
# Key:
# [1] = molecular target: T1, Peroxisome proliferator-activated receptor alpha (Homo sapiens) (UniProt Q07869); assay: Agonist activity on Gal4 chimeric human Peroxisome proliferator activated receptor alpha expressed in CHO-K1 cells; format: functional, cell-based
# T1 sequence (whole entry): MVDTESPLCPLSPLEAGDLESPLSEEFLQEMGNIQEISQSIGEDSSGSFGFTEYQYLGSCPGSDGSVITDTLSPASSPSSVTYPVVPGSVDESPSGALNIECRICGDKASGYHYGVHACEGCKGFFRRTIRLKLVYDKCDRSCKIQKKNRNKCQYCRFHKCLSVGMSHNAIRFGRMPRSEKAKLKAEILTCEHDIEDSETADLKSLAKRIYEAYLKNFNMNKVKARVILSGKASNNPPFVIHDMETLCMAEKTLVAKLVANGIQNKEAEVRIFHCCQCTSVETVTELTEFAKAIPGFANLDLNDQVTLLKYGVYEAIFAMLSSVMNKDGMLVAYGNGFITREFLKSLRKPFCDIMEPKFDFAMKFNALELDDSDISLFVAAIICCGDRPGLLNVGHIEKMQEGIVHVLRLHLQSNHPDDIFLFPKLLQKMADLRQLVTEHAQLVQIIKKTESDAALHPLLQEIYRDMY
# Summary of the method: (§1)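 GAL4–human PPAR LBD chimera, reporter assay in CHO-K1 cells. Cells seeded at 5 × 10⁴/well in Ham's F12 with 10% FCS for 24 h at 37 °C. Cotransfected for 2 h (lipofectamine) per well with 40 ng GAL4/PPAR LBD, 400 ng pFR-Luc and 5 ng pRL-TK. Compounds applied for 20 h at 37 °C, then luciferase read from cell lysates. EC50 is 50% of maximal reporter activity, from curve fit, n = 3.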
# [2] = molecular target: T2, Peroxisome proliferator-activated receptor delta (Homo sapiens) (UniProt Q03181); assay: Agonist activity on Gal4 chimeric human Peroxisome proliferator activated receptor delta expressed in CHO-K1 cells; format: functional, cell-based; summary of the method: as §1
# T2 sequence (whole entry): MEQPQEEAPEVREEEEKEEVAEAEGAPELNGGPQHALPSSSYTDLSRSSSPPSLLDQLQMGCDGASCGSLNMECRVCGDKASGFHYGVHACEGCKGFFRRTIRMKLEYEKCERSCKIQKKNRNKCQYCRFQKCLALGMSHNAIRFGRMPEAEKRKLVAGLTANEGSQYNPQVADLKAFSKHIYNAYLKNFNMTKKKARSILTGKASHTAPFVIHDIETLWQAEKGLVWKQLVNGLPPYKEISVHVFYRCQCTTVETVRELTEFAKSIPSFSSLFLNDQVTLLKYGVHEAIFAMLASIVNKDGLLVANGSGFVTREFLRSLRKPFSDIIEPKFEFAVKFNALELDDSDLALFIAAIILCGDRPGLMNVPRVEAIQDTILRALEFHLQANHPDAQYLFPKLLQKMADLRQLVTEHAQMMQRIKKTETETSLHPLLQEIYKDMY
# [3] = molecular target: T3, Peroxisome proliferator-activated receptor gamma (Homo sapiens) (UniProt P37231); assay: In vitro effective concentration for agonist activity on human Peroxisome proliferator activated receptor gamma-Gal4 chimeric receptor in transfected CHO-K1 cells at 10 uM; format: functional, cell-based
# T3 sequence (whole entry): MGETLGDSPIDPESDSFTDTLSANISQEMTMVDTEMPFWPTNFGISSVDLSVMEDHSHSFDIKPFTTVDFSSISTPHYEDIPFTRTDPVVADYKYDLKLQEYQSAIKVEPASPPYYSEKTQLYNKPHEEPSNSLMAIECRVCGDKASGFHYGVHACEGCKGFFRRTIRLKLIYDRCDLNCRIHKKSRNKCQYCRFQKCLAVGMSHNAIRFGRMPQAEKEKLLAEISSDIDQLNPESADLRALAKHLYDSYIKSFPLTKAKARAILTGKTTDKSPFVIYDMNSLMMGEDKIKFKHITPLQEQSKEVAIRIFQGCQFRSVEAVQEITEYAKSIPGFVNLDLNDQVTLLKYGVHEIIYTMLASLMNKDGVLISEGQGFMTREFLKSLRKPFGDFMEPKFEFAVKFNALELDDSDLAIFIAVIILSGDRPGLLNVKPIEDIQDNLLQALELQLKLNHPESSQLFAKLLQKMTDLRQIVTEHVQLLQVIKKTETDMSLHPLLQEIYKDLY
# [4] = molecular target: T4, Peroxisome proliferator-activated receptor alpha (Homo sapiens, UniProt Q07869); format: functional, cell-based
# T4 sequence (Q07869 whole entry): T1 sequence (whole entry)
# [5] = molecular target: T5, Peroxisome proliferator-activated receptor gamma (Homo sapiens, UniProt P37231)
# T5 sequence (P37231 whole entry): T3 sequence (whole entry)
IA [1],IA [2],IA [3],EC50 [4] [µM],EC50 [5] [µM],SMILES
inactive,inactive,inactive,,,CCC(Cc1ccc(OC)c(C(=O)N(C)Cc2ccc(C(F)(F)F)cc2)c1)C(=O)O (stereo unspecified)
,inactive,,2.7,3,CCC(Cc1ccc(OC)c(C(=O)NCc2ccc(OCCc3ccccc3)cc2)c1)C(=O)O (stereo unspecified)
,inactive,inactive,,,CCC(CC)(Cc1ccc(OC)c(C(=O)NCc2ccc(C(F)(F)F)cc2)c1)C(=O)O
,inactive,inactive,1.5,,CCC(Cc1ccc(OC)c(C(=O)NCc2ccc(OCc3ccccc3)cc2)c1)C(=O)O (stereo unspecified)
,inactive,,,4,CCC(Cc1ccc(OC)c(C(=O)NCc2ccc(-c3ccccc3)cc2)c1)C(=O)O (stereo unspecified)
,,inactive,,,CCC(Cc1ccc(OC)c(OCCc2ccc(C(F)(F)F)cc2)c1)C(=O)O (stereo unspecified)
inactive,inactive,inactive,,,COc1ccc(CC(SCc2ccccc2)C(=O)O)cc1C(=O)NCc1ccc(C(F)(F)F)cc1 (stereo unspecified)
inactive,inactive,inactive,,,CCC(Cc1ccc(OC)c(C(=O)NCc2ccccc2Oc2ccccc2)c1)C(=O)O (stereo unspecified)
,,inactive,,,COc1ccc(CC(C)C(=O)O)cc1C(=O)NCc1ccc(C(F)(F)F)cc1 (stereo unspecified)
,inactive,inactive,,,COc1ccc(CCC(=O)O)cc1C(=O)NCc1ccc(C(F)(F)F)cc1
,inactive,inactive,,,CCC(Cc1ccc(OC)c(CC(=O)Nc2ccc(C(F)(F)F)cc2)c1)C(=O)O (stereo unspecified)
,inactive,inactive,,,COc1ccc(CC(C(=O)O)C(C)C)cc1C(=O)NCc1ccc(C(F)(F)F)cc1 (stereo unspecified)
,inactive,,,,COc1ccc(CCCC(=O)O)cc1C(=O)NCc1ccc(C(F)(F)F)cc1
,inactive,inactive,9.4,,CCC(Cc1ccc(OC)c(C(=O)NCc2ccccc2OC)c1)C(=O)O (stereo unspecified)
,,inactive,,,CCCC(Cc1ccc(OC)c(C(=O)NCc2ccc(C(F)(F)F)cc2)c1)C(=O)O (stereo unspecified)
inactive,inactive,inactive,,,CCC(Cc1ccc(OC)c(NC(=O)Nc2ccc(C(F)(F)F)cc2)c1)C(=O)O (stereo unspecified)
inactive,inactive,inactive,,,COc1ccc(CC(C(=O)O)c2ccccc2)cc1C(=O)NCc1ccc(C(F)(F)F)cc1 (stereo unspecified)
inactive,inactive,inactive,,,COc1ccc(CC(Oc2ccccc2)C(=O)O)cc1C(=O)NCc1ccc(C(F)(F)F)cc1 (stereo unspecified)
,,,,> 10,CCC(Cc1ccc(OC)c(CNC(=O)c2ccc(C(F)(F)F)cc2)c1)C(=O)O (stereo unspecified)
,inactive,inactive,,,CCC(Cc1ccc(OC)c(C(=O)Nc2ccc(C(F)(F)F)cc2)c1)C(=O)O (stereo unspecified)
inactive,inactive,inactive,,,COc1ccc(C(=O)O)cc1C(=O)NCc1ccc(C(F)(F)F)cc1
inactive,inactive,inactive,,,COc1ccc(CC(Sc2ccccc2)C(=O)O)cc1C(=O)NCc1ccc(C(F)(F)F)cc1 (stereo unspecified)
,inactive,,3.1,,CCC(Cc1ccc(OC)c(C(=O)NCc2cccc(OC)c2)c1)C(=O)O (stereo unspecified)
,,inactive,,,CCC(Cc1ccc(OC)c(CCCc2ccc(C(F)(F)F)cc2)c1)C(=O)O (stereo unspecified)
,inactive,inactive,,,CCC(Cc1ccc(OC)c(NC(=O)Cc2ccc(C(F)(F)F)cc2)c1)C(=O)O (stereo unspecified)
,inactive,inactive,,,COc1ccc(CC(C)(C)C(=O)O)cc1C(=O)NCc1ccc(C(F)(F)F)cc1
,inactive,inactive,,,COc1ccc(CC(OC)C(=O)O)cc1C(=O)NCc1ccc(C(F)(F)F)cc1 (stereo unspecified)

SMILES,IA [1],IA [2],IA [3],EC50 [4] [µM],EC50 [5] [µM]
CCC(Cc1ccc(OC)c(C(=O)NCCc2ccc(C(F)(F)F)cc2)c1)C(=O)O (stereo unspecified),,,inactive,,
CCC(Cc1ccc(OC)c(CNCc2ccc(C(F)(F)F)cc2)c1)C(=O)O (stereo unspecified),,,inactive,,

# Source: ChEMBL document CHEMBL1145047, “Design, synthesis, and evaluation of substituted phenylpropanoic acid derivatives as human peroxisome proliferator activated receptor activators. Discovery of potent and human peroxisome proliferator activated receptor alpha subtype-selective activators” (J Med Chem, 2003)
